Assay results reported in ChEMBL document CHEMBL4359831, “Chemoproteomics of an Indole-Based Quinone Epoxide Identifies Druggable Vulnerabilities in Vancomycin-Resistant Staphylococcus aureus” (J Med Chem, 2019).
Values after ≈ are worked out from the molar mass of the structure shown. Active and inactive are the calls of the source. No cut-off for these calls is given here.

How the values were obtained:
Staphylococcus aureus [1] = experiment: Binding affinity to Staphylococcus aureus ATCC 29213 Transcriptional regulator at 10 uM in presence of 9-(Pent-4-yn-1-yl)-1a,10a-dihydro-2H-oxireno[2',3':4,5]-benzo[1,2-a]carbazole-2,10(9H)-dione after 1 hr by biotin-azide fluorescence dependent LC-MS/MS-based ABPP assay
Summary of the method: (§1)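 Competitive LC–MS/MS ABPP on S. aureus soluble proteome. Pretreatment 1 h with DMSO, compound (10 μM), comparator (10 μM) or iodoacetamide (10 mM). Chase with alkyne probe (10 μM, 1 h), then Cu-catalysed click with biotin-azide and LC–MS/MS. Targets were proteins at ratio ≤0.1 versus DMSO in the compound and IAM groups and ~1 in the comparator group.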

[2] = molecular target: T1, 2-dehydropantoate 2-reductase (Staphylococcus aureus) (UniProt A0A0J9X283); experiment: Binding affinity to Staphylococcus aureus ATCC 29213 2-dehydropantoate 2-reductase at 10 uM in presence of 9-(Pent-4-yn-1-yl)-1a,10a-dihydro-2H-oxireno[2',3':4,5]-benzo[1,2-a]carbazole-2,10(9H)-dione after 1 hr by biotin-azide fluorescence dependent LC-MS/MS-based ABPP assay; summary of the method: as §1
T1 sequence (whole entry): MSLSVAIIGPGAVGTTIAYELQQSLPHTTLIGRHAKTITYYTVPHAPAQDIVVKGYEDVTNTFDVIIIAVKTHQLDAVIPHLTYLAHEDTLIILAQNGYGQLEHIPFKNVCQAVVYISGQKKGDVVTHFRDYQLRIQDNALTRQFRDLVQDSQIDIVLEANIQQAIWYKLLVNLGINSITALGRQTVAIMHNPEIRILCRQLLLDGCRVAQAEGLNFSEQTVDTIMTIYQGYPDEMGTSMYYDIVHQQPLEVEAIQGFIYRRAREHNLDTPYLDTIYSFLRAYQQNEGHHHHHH

[3] = L-cysteine reactivity in pH 7.4 phosphate buffer assessed as pseudo first order rate constant at 100 uM measured at 10 mins time interval up to 60 mins by HPLC analysis
Enterococcus faecalis = experiment: Antibacterial activity against Enterococcus faecalis B3119 after 16 to 18 hrs by CLSI M07-A10 protocol based dilution method; format: functional
Staphylococcus aureus [4] = experiment: Binding affinity to Staphylococcus aureus ATCC 29213 MEP-cytidylyltransferase at 10 uM in presence of 9-(Pent-4-yn-1-yl)-1a,10a-dihydro-2H-oxireno[2',3':4,5]-benzo[1,2-a]carbazole-2,10(9H)-dione after 1 hr by biotin-azide fluorescence dependent LC-MS/MS-based ABPP assay; summary of the method: as §1
Staphylococcus aureus [5] = experiment: Antibacterial activity against Staphylococcus aureus ATCC 29213 after 16 to 18 hrs by CLSI M07-A10 protocol based dilution method; format: functional
Summary of the method: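 MIC against ATCC 29213 determined by a previously described protocol; values in μg/mL.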

Erythrocyte = experiment: Toxicity in human erythrocytes assessed as induction of hemolysis at 100 ug/ml incubated under shaking condition for 1 hr by spectrophotometric method; format: cell-based
Klebsiella pneumoniae = experiment: Antibacterial activity against Klebsiella pneumoniae ATCC BAA-1705 after 16 to 18 hrs by CLSI M07-A10 protocol based dilution method; format: functional
Staphylococcus aureus [6] = experiment: Antibacterial activity against vancomycin-resistant Staphylococcus aureus HIP11714 after 16 to 18 hrs by CLSI M07-A10 protocol based dilution method; format: functional
[7] = Selectivity index, ratio of CC50 for African green monkey Vero cells to MIC90 for Staphylococcus aureus ATCC 29213; format: toxicity; details: read-out: Selectivity Index
Staphylococcus aureus [8] = experiment: Bactericidal activity against vancomycin-resistant Staphylococcus aureus HIP11714 at 10 times MIC measured up to 24 hrs by time kill assay; format: functional, organism-based
Staphylococcus aureus [9] = experiment: Antibacterial activity against vancomycin-resistant Staphylococcus aureus SA-71080 after 16 to 18 hrs by CLSI M07-A10 protocol based dilution method; format: functional
[10] = L-cysteine reactivity in pH 7.4 phosphate buffer at 100 uM preincubated for 1 hr followed by mono-bromobimane addition and measured after 30 mins by fluorescence based competition assay
Staphylococcus aureus [11] = experiment: Antibacterial activity against vancomycin-resistant Staphylococcus aureus AIS100050 after 16 to 18 hrs by CLSI M07-A10 protocol based dilution method; format: functional
Staphylococcus aureus [12] = experiment: Binding affinity to Staphylococcus aureus ATCC 29213 Thioredoxin at 10 uM in presence of 9-(Pent-4-yn-1-yl)-1a,10a-dihydro-2H-oxireno[2',3':4,5]-benzo[1,2-a]carbazole-2,10(9H)-dione after 1 hr by biotin-azide fluorescence dependent LC-MS/MS-based ABPP assay; summary of the method: as §1
Staphylococcus aureus [13] = experiment: Binding affinity to Staphylococcus aureus ATCC 29213 HxlR family transcriptional regulator at 10 uM in presence of 9-(Pent-4-yn-1-yl)-1a,10a-dihydro-2H-oxireno[2',3':4,5]-benzo[1,2-a]carbazole-2,10(9H)-dione after 1 hr by biotin-azide fluorescence dependent LC-MS/MS-based ABPP assay; summary of the method: as §1
[14] = molecular target: T2, Alkaline phosphatase synthesis transcriptional regulatory protein (Staphylococcus aureus) (UniProt W8TVM3); experiment: Binding affinity to Staphylococcus aureus ATCC 29213 Transcriptional regulator PhoP at 10 uM in presence of 9-(Pent-4-yn-1-yl)-1a,10a-dihydro-2H-oxireno[2',3':4,5]-benzo[1,2-a]carbazole-2,10(9H)-dione after 1 hr by biotin-azide fluorescence dependent LC-MS/MS-based ABPP assay; summary of the method: as §1
T2 sequence (whole entry): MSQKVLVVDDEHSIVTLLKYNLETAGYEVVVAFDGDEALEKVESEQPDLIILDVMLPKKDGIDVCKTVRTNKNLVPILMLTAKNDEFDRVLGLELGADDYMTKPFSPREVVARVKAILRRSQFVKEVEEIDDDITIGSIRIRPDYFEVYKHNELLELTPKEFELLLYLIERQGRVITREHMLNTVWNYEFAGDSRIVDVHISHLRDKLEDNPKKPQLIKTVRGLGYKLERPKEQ

Pseudomonas aeruginosa = experiment: Antibacterial activity against Pseudomonas aeruginosa ATCC 27853 after 16 to 18 hrs by CLSI M07-A10 protocol based dilution method; format: functional
Staphylococcus aureus [15] = experiment: Antibacterial activity against vancomycin-resistant Staphylococcus aureus HIP14300 after 16 to 18 hrs by CLSI M07-A10 protocol based dilution method; format: functional
[16] = molecular target: T3, Arsenate reductase (Staphylococcus aureus) (UniProt P0A006); experiment: Binding affinity to Staphylococcus aureus ATCC 29213 Arsenate reductase at 10 uM in presence of 9-(Pent-4-yn-1-yl)-1a,10a-dihydro-2H-oxireno[2',3':4,5]-benzo[1,2-a]carbazole-2,10(9H)-dione after 1 hr by biotin-azide fluorescence dependent LC-MS/MS-based ABPP assay; summary of the method: as §1
T3 sequence (whole entry): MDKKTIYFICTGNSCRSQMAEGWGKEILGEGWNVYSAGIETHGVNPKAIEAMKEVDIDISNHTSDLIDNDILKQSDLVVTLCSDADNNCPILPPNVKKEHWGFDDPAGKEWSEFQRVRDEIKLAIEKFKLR

Q: With `CC(C)n1c2ccccc2c2ccc3c(c21)C(=O)C1OC1C3=O` (stereo not given) as the compound, how does the Activity (Staphylococcus aureus [1]) read?
A: Active

Q: What about the Activity [2] of the same compound?
A: Active

Q: What about the K [3] of the same compound?
A: 7.54 ×10⁻² /min

Q: What about the MIC (Enterococcus faecalis) of the same compound?
A: 64 µg/mL (≈ 210 µM)

Q: And the Activity (Staphylococcus aureus [4])?
A: Active

Q: And the MIC (Staphylococcus aureus [5])?
A: 0.125 to 0.5 µg/mL (≈ 0.409 to 1.64 µM)

Q: What about the Activity (Erythrocyte) of the same compound?
A: Non-Toxic

Q: And the MIC (Klebsiella pneumoniae)?
A: 64 µg/mL (≈ 210 µM)

Q: And the MIC (Staphylococcus aureus [6])?
A: 0.5 µg/mL (≈ 1.64 µM)

Q: What about the selectivity ratio [7] of the same compound?
A: > 200

Q: What about the Activity (Staphylococcus aureus [8]) of the same compound?
A: Active

Q: What about the MIC (Staphylococcus aureus [9]) of the same compound?
A: 0.5 µg/mL (≈ 1.64 µM)

Q: And the Activity [10]?
A: Active

Q: And the MIC (Staphylococcus aureus [11])?
A: 0.5 µg/mL (≈ 1.64 µM)

Q: And the Activity (Staphylococcus aureus [12])?
A: Active

Q: And the Activity (Staphylococcus aureus [13])?
A: Active

Q: And the Activity [14]?
A: Active

Q: And the MIC (Pseudomonas aeruginosa)?
A: 64 µg/mL (≈ 210 µM)

Q: And the MIC (Staphylococcus aureus [15])?
A: 0.5 µg/mL (≈ 1.64 µM)

Q: And the Activity [16]?
A: Active
